This sample holds only a part of the variants without activity.
B1: tRNA (parent)
chain: GUUCCGUUGGCGUAAUGGUAACGCGUCUCCCUCCUAAGGAGAAGACUGCGGGUUCGAGUCCCGUACGGAACG

Variants of: B1
Assay: yeast fitness relative to wild type (ratio to wild type); higher = fitter; tRNA-Arg(CCU), competitive growth, 37 C, YPD
How it was run: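 The tRNA-Arg(CCU) gene variants were made by chemical synthesis with a 3% per-site mutation rate at 69 sites and inserted at the native genomic locus of Saccharomyces cerevisiae. After pooling, the strains were competed in YPD at 37°C for 24 hours in six parallel replicates. Gene amplicons from the start population and each end population were read by 100-nucleotide paired-end sequencing, and Darwinian fitness relative to wild type was taken from genotype frequency changes. Genotypes needed ≥ 100 starting reads, and estimates < 0.5 were set to 0.5.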

| Variant | yeast fitness |
| --- | --- |
| GUUCCGUUGGCGUAAUGGUAACGCGACUCCCUCCUAAGGUGAAGACUGCGGGUUCGAGUCUCGUACGGAACG | 0.656 |
| GUUCCGUUGGCGUAAUGGUAACGCCUCCCCCUCCUAAGGAGAAGACUGCGGGUUCGAGUCCUGUACGGACCG | ≤ 0.5 |
| GUUCCGUUGGCGUAAUGGUAACGCCUCUCCCUCCUAAGGAGAAGACUGCGGGUGCGAGUCCCGUACGGAACG | 0.581 |
| GUUCCGUUGGCGUAAUGGUAACGCCGCUCCCUCCUAAGGAGAAGAGUGCGAGUUCGAGUCCCGUACGGAUCG | ≤ 0.5 |
| GUUCCGUUGGCGUAAUGGUAACGCUUCUCCCUCCUAAGGAGAAGACUGCGGGUUCGAGUCCCGUUCGGAACG | 1.02 |
| GUUCCGUUGGCGUAAUGGUAACGCUUCUCCCUCCUUAGGAGAAGACUGCGGGUUCCAGUCCCGUACGGAACG | ≤ 0.5 |
| GUUCCGUUGGCGUAAUGGUAACGCGACUCCCUCCUAAGGAGCAGACUGUGGGUUCGAGUGCCGCAAGGAACG | ≤ 0.5 |
| GUUCCGUUGGCGUAAUGGUAACGCGACUCCCUCCUAAGGAGGAGACUCCGGGUUCGAGUCCGGUACGGAACG | ≤ 0.5 |
| GUUCCGUUGGCGUAAUGGUAACGCUUCUCCCCCCUUAGGAGAAGACUGCGGGUUCCAGUCCCGUCCGGAACG | ≤ 0.5 |
| GUUCCGUUGGCGUAAUGGUAACGCCUCUCCCUCCUAAGGAGAAGACUGCGGGCUCGAGUCCCGUCCGGAACG | 0.697 |
| GUUCCGUUGGCGUAAUGGUAACGCGACUCCCUCCUAGGGAGAAGACUGCGGGUUCGAGUCCCGAACGGAACG | ≤ 0.5 |
| GUUCCGUUGGCGUAAUGGUAACGCGACUCCCUCCUAAGGGGAAGACUGCGGGUUCGAGUCCCGUACGGAACG | 0.657 |
| GUUCCGUUGGCGUAAUGGUAACGCUUCUCCCUCCUAAGGAGAAGACUGCGGGUUCGAGUCCCGAACGGAACG | 0.687 |
| GUUCCGUUGGCGUAAUGGUAACGCCUCCCCCUCCUAAGGAGAAGACUGCGGGUUCGAGUCCCGUACGGAACG | 0.79 |
| GUUCCGUUGGCGUAAUGGUAACGCGACUCCCUCCUAAGGAGACGACUGCGGGUUCGAGUCCCGUACGGAACG | 0.966 |
| GUUCCGUUGGCGUAAUGGUAACGCCUCUCCCGCCUAAAGAGAAGACUGCGGGUUCGAGUCUCGUACGGAACG | ≤ 0.5 |
| GUUCCGUUGGCGUAAUGGUAACGCCGCUCCCUCCUAAGGAGAAGAGUGCGGGUUCGAGUCCGGUACGGAACG | ≤ 0.5 |
| GUUCCGUUGGCGUAAUGGUAACGCUUCUCACUCCUAAGGAGAAGAAUGCGGGUUCGAGUCCCGUACGGAACG | 0.581 |
| GUUCCGUUGGCGUAAUGGUAACGCUUCUCCCUCCUUAGGAGAAGACUGCGGGUUCCAGUCCCGUCUGGAACG | ≤ 0.5 |

| Variant | yeast fitness |
| --- | --- |
| GUUCCGUUGGCGUAAUGGUAACGCGACUCCCUCCUACGGAGAAGACUGUGGGUUCAAGUCCCGUACGGAACG | ≤ 0.5 |
| GUUCCGUUGGCGUAAUGGUAACGCUUCUGCCUCCUAAGGAGCAGACUGCGGGUUCGAGUCCCGUACGGAACG | ≤ 0.5 |
| GUUCCGUUGGCGUAAUGGUAACGCGACUCCCUCCUAAGGAGCAGGCUGUGGGUUCGAGUCCCGUACGGAACG | ≤ 0.5 |
| GUUCCGUUGGCGUAAUGGUAACGCGACUCCCUCCUAAGGCGAAGACUGCGGGUACGAGUCCCGUACGGAACG | ≤ 0.5 |
| GUUCCGUUGGCGUAAUGGUAACGCUUCUGCCUCCUAAGGAGCAGACUGCGGGUUCGAGUCCCGUAUAGAACG | ≤ 0.5 |
| GUUCCGUUGGCGUAAUGGUAACGCUUCUCCCUCCUUAGGAGAAGACUGCGGGUUCGAGUCUCGUACGGAACG | ≤ 0.5 |
| GUUCCGUUGGCGUAAUGGUAACGCGACUCCCUCCUAAGGAGGAGACCGCGGGUUCGAGUCCCAUACGGAACG | 0.519 |
| GUUCCGUUGGCGUAAUGGUAACGCCUCUCCCCCCUAAGGAGAAGACUGCGGGUUCGAGUCCCGUACGGAACG | 0.948 |
| GUUCCGUUGGCGUAAUGGUAACGCCUCUCCCGCCUAAGGAGAAGACUGCGGGUUCGAGUCCCGUACGGAACG | 0.655 |
| GUUCCGUUGGCGUAAUGGUAACGCGACUCCCUCCUUAGGAGAAGACUGCGGGUUCGAGUCCCGUACGGAACG | 0.606 |
| GUUCCGUUGGCGUAAUGGUAACGCGACUCCCUCCUAAGGAGGAGACUGCGGGUUCGAGUCCCGUACGGAACG | 0.891 |
| GUUCCGUUGGCGUAAUGGUAACGCGACUCCCUCCUAAGGAGCAGACUGCGGGUUCGAGUCCCGUACGGAACG | 0.97 |
| GUUCCGUUGGCGUAAUGGUAACGCGACUCCCUCCUAAGGCGAAGACUGCGGGUUCGAGUCCCGUAAGGAACG | ≤ 0.5 |
| GUUCCGUUGGCGUAAUGGUAACGCCACUCCCUCCUAAGGAGAAGACUGCGGGUUCGAGUCACGUACGGAACG | ≤ 0.5 |
| GUUCCGUUGGCGUAAUGGUAACGCCUCCCCCUCCUAAGGAGAAGACUGCGGGUUCGAGUCCCGUACGGGCCG | ≤ 0.5 |
| GUUCCGUUGGCGUAAUGGUAACGCCUCCCCCUCCUAAGGAGAAGACUGCGGGUUCGAGUCCCGUACGGACCG | 0.563 |
| GUUCCGUUGGCGUAAUGGUAACGCGACUCCCUCCUUAGGAGAAGACUGAGGGUUCGAGUCCCGUACGGAACG | ≤ 0.5 |
| GUUCCGUUGGCGUAAUGGUAACGCGACUCCCUCCUAAGGGGAAGACUGCGGGUUCGACUCCCGUACUGAACG | 0.556 |
| GUUCCGUUGGCGUAAUGGUAACGCCACUCCCUCCCAAGGAGAAGACUGCGGGUUCGAGUCCCGUACGGAACG | ≤ 0.5 |

From the RNAGym collection of RNA variant scans (doi:10.1126/science.aae0568)
